Assay results published in ChEMBL document CHEMBL2424583, “Structure-activity relationship and in vitro and in vivo evaluation of the potent cytotoxic anti-microtubule agent N-(4-methoxyphenyl)-N,2,6-trimethyl-6,7-dihydro-5H-cyclopenta[d]pyrimidin-4-aminium chloride and its analogues as antitumor agents” (J Med Chem, 2013).
Calls of active or inactive are those of the source. The rule behind the calls is not given here.

Assays:
[1] = molecular target: Tubulin (Sus scrofa) (UniProt P02554+P02550); experiment: Displacement of [3H]-colchicine from pig brain tubulin at 5 uM after 10 mins by scintillation counting analysis relative to control
[2] = system: MDA-MB-468; experiment: Cytotoxicity against human MDA-MB-468 cells assessed as growth inhibition after 48 hrs by SRB assay; type: functional; conditions: MDA-MB-468, 48 h
[3] = system: Hs-578T; experiment: Cytotoxicity against human Hs578T cells assessed as growth inhibition after 48 hrs by SRB assay; type: functional
[4] = system: BT-549; experiment: Cytotoxicity against human BT549 cells assessed as growth inhibition after 48 hrs by SRB assay; type: functional; conditions: BT-549, 48 h
[5] = system: MDA-MB-231; experiment: Cytotoxicity against human MDA-MB-231 cells assessed as growth inhibition after 48 hrs by SRB assay; type: functional; conditions: MDA-MB-231, 48 h
[6] = system: MCF7; experiment: Cytotoxicity against human MCF7 cells assessed as growth inhibition after 48 hrs by SRB assay; type: functional; conditions: MCF7, 48 h
[7] = system: DU-145; experiment: Cytotoxicity against human DU145 cells assessed as growth inhibition after 48 hrs by SRB assay; type: functional; conditions: DU-145, 48 h
[8] = system: PC-3; experiment: Cytotoxicity against human PC3 cells assessed as growth inhibition after 48 hrs by SRB assay; type: functional; conditions: PC-3, 48 h
[9] = system: UO-31; experiment: Cytotoxicity against human UO31 cells assessed as growth inhibition after 48 hrs by SRB assay; type: functional; conditions: UO-31, 48 h
[10] = system: TK-10; experiment: Cytotoxicity against human TK10 cells assessed as growth inhibition after 48 hrs by SRB assay; type: functional; conditions: TK-10, 48 h
[11] = system: RXF 393; experiment: Cytotoxicity against human RXF393 cells assessed as growth inhibition after 48 hrs by SRB assay; type: functional; conditions: RXF 393, 48 h
[12] = system: ACHN; experiment: Cytotoxicity against human ACHN cells assessed as growth inhibition after 48 hrs by SRB assay; type: functional
[13] = system: A498; experiment: Cytotoxicity against human A498 cells assessed as growth inhibition after 48 hrs by SRB assay; type: functional; conditions: A498, 48 h
[14] = system: 786-0; experiment: Cytotoxicity against human 786-0 cells assessed as growth inhibition after 48 hrs by SRB assay; type: functional; conditions: 786-0, 48 h
[15] = system: SK-OV-3; experiment: Cytotoxicity against human SKOV3 cells assessed as growth inhibition after 48 hrs by SRB assay; type: functional; conditions: SK-OV-3, 48 h
[16] = system: OVCAR-8; experiment: Cytotoxicity against human OVCAR8 cells assessed as growth inhibition after 48 hrs by SRB assay; type: functional; conditions: OVCAR-8, 48 h
[17] = system: OVCAR-5; experiment: Cytotoxicity against human OVCAR5 cells assessed as growth inhibition after 48 hrs by SRB assay; type: functional; conditions: OVCAR-5, 48 h
[18] = system: OVCAR-4; experiment: Cytotoxicity against human OVCAR4 cells assessed as growth inhibition after 48 hrs by SRB assay; type: functional; conditions: OVCAR-4, 48 h
[19] = system: OVCAR-3; experiment: Cytotoxicity against human OVCAR3 cells assessed as growth inhibition after 48 hrs by SRB assay; type: functional; conditions: OVCAR-3, 48 h
[20] = system: IGROV-1; experiment: Cytotoxicity against human IGROV1 cells assessed as growth inhibition after 48 hrs by SRB assay; type: functional; conditions: IGROV-1, 48 h
[21] = system: SK-MEL-2; experiment: Cytotoxicity against human SK-MEL-2 cells assessed as growth inhibition after 48 hrs by SRB assay; type: functional; conditions: SK-MEL-2, 48 h
[22] = system: MDA-MB-435; experiment: Cytotoxicity against human MDA-MB-435 cells assessed as growth inhibition after 48 hrs by SRB assay; type: functional; conditions: MDA-MB-435, 48 h
[23] = system: SNB-75; experiment: Cytotoxicity against human SNB75 cells assessed as growth inhibition after 48 hrs by SRB assay; type: functional; conditions: SNB-75, 48 h
[24] = system: SF-539; experiment: Cytotoxicity against human SF539 cells assessed as growth inhibition after 48 hrs by SRB assay; type: functional; conditions: SF-539, 48 h
[25] = system: SNB-19; experiment: Cytotoxicity against human SNB19 cells assessed as growth inhibition after 48 hrs by SRB assay; type: functional; conditions: SNB-19, 48 h
[26] = system: SF-295; experiment: Cytotoxicity against human SF295 cells assessed as growth inhibition after 48 hrs by SRB assay; type: functional; conditions: SF-295, 48 h
[27] = system: SF-268; experiment: Cytotoxicity against human SF268 cells assessed as growth inhibition after 48 hrs by SRB assay; type: functional; conditions: SF-268, 48 h
[28] = system: SW-620; experiment: Cytotoxicity against human SW620 cells assessed as growth inhibition after 48 hrs by SRB assay; type: functional; conditions: SW-620, 48 h
[29] = system: KM12; experiment: Cytotoxicity against human KM12 cells assessed as growth inhibition after 48 hrs by SRB assay; type: functional; conditions: KM12, 48 h
[30] = system: HCT-15; experiment: Cytotoxicity against human HCT15 cells assessed as growth inhibition after 48 hrs by SRB assay; type: functional; conditions: HCT-15, 48 h
[31] = system: HCC 2998; experiment: Cytotoxicity against human HCC2998 cells assessed as growth inhibition after 48 hrs by SRB assay; type: functional; conditions: HCC 2998, 48 h
[32] = system: NCI-H522; experiment: Cytotoxicity against human NCI-H522 cells assessed as growth inhibition after 48 hrs by SRB assay; type: functional; conditions: NCI-H522, 48 h
[33] = system: COLO 205; experiment: Cytotoxicity against human COLO205 cells assessed as growth inhibition after 48 hrs by SRB assay; type: functional; conditions: COLO 205, 48 h
[34] = system: NCI-H460; experiment: Cytotoxicity against human NCI-H460 cells assessed as growth inhibition after 48 hrs by SRB assay; type: functional; conditions: NCI-H460, 48 h
[35] = system: NCI-H23; experiment: Cytotoxicity against human NCI-H23 cells assessed as growth inhibition after 48 hrs by SRB assay; type: functional; conditions: NCI-H23, 48 h
[36] = system: NCI-H226; experiment: Cytotoxicity against human NCI-H226 cells assessed as growth inhibition after 48 hrs by SRB assay; type: functional; conditions: NCI-H226, 48 h
[37] = system: HOP-92; experiment: Cytotoxicity against human HOP92 cells assessed as growth inhibition after 48 hrs by SRB assay; type: functional; conditions: HOP-92, 48 h
[38] = system: HOP-62; experiment: Cytotoxicity against human HOP62 cells assessed as growth inhibition after 48 hrs by SRB assay; type: functional; conditions: HOP-62, 48 h
[39] = system: A549; experiment: Cytotoxicity against human A549 cells assessed as growth inhibition after 48 hrs by SRB assay; type: functional; conditions: A549, 48 h
[40] = system: SR; experiment: Cytotoxicity against human SR cells assessed as growth inhibition after 48 hrs by SRB assay; type: functional
[41] = system: K562; experiment: Cytotoxicity against human K562 cells assessed as growth inhibition after 48 hrs by SRB assay; type: functional; conditions: K562, 48 h
[42] = system: HL-60(TB); experiment: Cytotoxicity against human HL-60(TB) cells assessed as growth inhibition after 48 hrs by SRB assay; type: functional; conditions: HL-60, 48 h
[43] = system: CCRF-CEM; experiment: Cytotoxicity against human CCRF-CEM cells assessed as growth inhibition after 48 hrs by SRB assay; type: functional
[44] = system: MDA-MB-435; experiment: Cell cycle arrest in human MDA-MB-435 cells assessed as […] at 25 nM after 24 hrs by FACS flow cytometric analysis; type: functional, cell-based
How it was run: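 MDA-MB-435 cells plated and allowed to adhere 24 h, then exposed to drug for 24 h. Cells harvested, stained with Krishan's reagent, and DNA content analysed by flow cytometry.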

Sequence of Tubulin (Sus scrofa) (P02550 whole entry, looked up): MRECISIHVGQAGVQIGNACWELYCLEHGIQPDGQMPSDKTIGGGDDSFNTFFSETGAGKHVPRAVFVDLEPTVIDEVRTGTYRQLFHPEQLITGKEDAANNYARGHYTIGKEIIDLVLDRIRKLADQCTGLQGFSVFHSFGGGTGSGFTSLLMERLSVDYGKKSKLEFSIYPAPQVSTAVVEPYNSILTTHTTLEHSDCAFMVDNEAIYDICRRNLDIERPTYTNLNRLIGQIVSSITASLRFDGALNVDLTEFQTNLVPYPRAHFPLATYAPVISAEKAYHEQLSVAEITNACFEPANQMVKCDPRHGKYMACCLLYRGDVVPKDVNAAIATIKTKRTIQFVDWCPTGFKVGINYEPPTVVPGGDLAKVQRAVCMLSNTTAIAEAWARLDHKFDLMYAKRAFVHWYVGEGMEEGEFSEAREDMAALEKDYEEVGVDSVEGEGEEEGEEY
Sequence of Tubulin (Sus scrofa) (P02554 whole entry, looked up): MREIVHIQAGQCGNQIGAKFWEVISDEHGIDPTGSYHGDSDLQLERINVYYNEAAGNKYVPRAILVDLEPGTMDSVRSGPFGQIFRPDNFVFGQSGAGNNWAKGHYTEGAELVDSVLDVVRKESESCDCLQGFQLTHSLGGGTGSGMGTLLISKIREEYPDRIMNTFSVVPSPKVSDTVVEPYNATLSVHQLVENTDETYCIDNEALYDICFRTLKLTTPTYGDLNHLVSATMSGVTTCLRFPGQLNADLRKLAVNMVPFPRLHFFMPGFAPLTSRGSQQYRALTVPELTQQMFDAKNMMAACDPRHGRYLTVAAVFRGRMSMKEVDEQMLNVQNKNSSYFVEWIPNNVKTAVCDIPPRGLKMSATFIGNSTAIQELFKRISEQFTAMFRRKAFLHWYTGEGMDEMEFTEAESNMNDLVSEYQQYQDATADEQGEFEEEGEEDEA

COc1ccc(N(C)c2nc(C)nc3c2CC(C)C3)cc1.Cl (racemic)
inhibition (INH) [1]: 84%
GI50 [2]: < 10 nM
GI50 [3]: < 10 nM
GI50 [4]: 21.9 nM
GI50 [5]: 24.6 nM
GI50 [6]: < 10 nM
GI50 [7]: 21.4 nM
GI50 [8]: 14.6 nM
GI50 [9]: 13.4 nM
GI50 [10]: 292 nM
GI50 [11]: < 10 nM
GI50 [12]: 14.6 nM
GI50 [13]: < 10 nM
GI50 [14]: 34.8 nM
GI50 [15]: 27.5 nM
GI50 [16]: 32.8 nM
GI50 [17]: 38.5 nM
GI50 [18]: 26.8 nM
GI50 [19]: < 10 nM
GI50 [20]: 11 nM
GI50 [21]: 33.1 nM
GI50 [22]: < 10 nM
GI50 [23]: < 10 nM
GI50 [24]: 11.4 nM
GI50 [25]: 36.9 nM
GI50 [26]: < 10 nM
GI50 [27]: 15.2 nM
GI50 [28]: < 10 nM
GI50 [29]: < 10 nM
GI50 [30]: < 10 nM
GI50 [31]: 24 nM
GI50 [32]: < 10 nM
GI50 [33]: 18.3 nM
GI50 [34]: 23.4 nM
GI50 [35]: 16.4 nM
GI50 [36]: 31.5 nM
GI50 [37]: 55.4 nM
GI50 [38]: 19.4 nM
GI50 [39]: 24.4 nM
GI50 [40]: < 10 nM
GI50 [41]: < 10 nM
GI50 [42]: < 10 nM
GI50 [43]: 16.3 nM
Activity [44]: Active

COc1ccc(N(C)c2nc(C)nc3c2CCC3)cc1.Cl
inhibition [1]: 92%
GI50 [2]: < 10 nM
GI50 [3]: < 10 nM
GI50 [4]: 21.8 nM
GI50 [5]: 25.9 nM
GI50 [6]: < 10 nM
GI50 [7]: 19.6 nM
GI50 [8]: < 10 nM
GI50 [9]: 46.1 nM
GI50 [10]: 42.7 nM
GI50 [11]: < 10 nM
GI50 [12]: < 10 nM
GI50 [13]: < 10 nM
GI50 [14]: 17.8 nM
GI50 [15]: 14.6 nM
GI50 [16]: 21.8 nM
GI50 [17]: 36.4 nM
GI50 [18]: 22.9 nM
GI50 [19]: < 10 nM
GI50 [20]: 12.8 nM
GI50 [21]: 11.9 nM
GI50 [22]: < 10 nM
GI50 [23]: < 10 nM
GI50 [24]: < 10 nM
GI50 [25]: 17 nM
GI50 [26]: < 10 nM
GI50 [27]: 13.9 nM
GI50 [28]: < 10 nM
GI50 [29]: < 10 nM
GI50 [30]: < 10 nM
GI50 [31]: 16.4 nM
GI50 [32]: < 10 nM
GI50 [33]: < 10 nM
GI50 [34]: 10.3 nM
GI50 [35]: 22.3 nM
GI50 [36]: 34.7 nM
GI50 [37]: 16 nM
GI50 [38]: < 10 nM
GI50 [39]: 15 nM
GI50 [40]: < 10 nM
GI50 [41]: < 10 nM
GI50 [42]: < 10 nM
GI50 [43]: < 10 nM
Activity [44]: Active
